Experimental data from ChEMBL document CHEMBL3751823, “Design, synthesis and antitrypanosomal activities of 2,6-disubstituted-4,5,7-trifluorobenzothiophenes” (Eur J Med Chem, 2016).
pIC50: −log10 of the molar value.

Assays:
MCF7 = assay: Cytotoxicity against human MCF7 cells assessed as inhibition of cell proliferation; type: cell-based
[1] = tested on: Trypanosoma brucei rhodesiense; assay: Antitrypanosomal activity against Trypanosoma brucei rhodesiense STIB 900 after 72 hrs by alamar blue assay; type: functional, organism-based; conditions: STIB 900, 72 h
Summary of the method: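 Bloodstream forms of clone STIB 900 (patient isolate, Tanzania 1982), 1 × 10^3 per well, exposed to 3-fold serial dilutions from a top concentration of 30 μg/ml. DMSO stocks were diluted in medium. Incubation 72 h at 37 °C, 5% CO2, in triplicate. Alamar Blue was then added for 2-4 h more. Fluorescence read at ex 530/em 580 nm, IC50 by curve fit.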

[2] = Selectivity index, ratio of IC50 for cytotoxicity against human MCF7 cells to IC50 for Trypanosoma brucei rhodesiense STIB 900; type: toxicity, cell-based; conditions: read-out: Ratio IC50

Structure (SMILES)	pIC50 [1]	pIC50 (MCF7)	selectivity ratio [2]
COC(=O)c1cc2c(F)c(F)c(Sc3ccc(C(C)(C)C)cc3)c(F)c2s1	4.17	< 4.30	–
COC(=O)c1cc2c(F)c(F)c(-n3ccnc3)c(F)c2s1	3.89	< 4.00	–
O=C(c1ccccc1)c1cc2c(F)c(F)c(-n3ccnc3)c(F)c2s1	4.48	< 4.22	–
COC(=O)CSc1c(F)c(F)c2cc(C(=O)OC)sc2c1F	< 5.00	< 4.60	–
O=C(CSc1c(F)c(F)c2cc(C(=O)c3ccccc3)sc2c1F)c1ccccc1	< 5.00	< 4.30	–
CC(C)(C)c1ccc(Sc2c(F)c(F)c3cc(C(=O)c4ccccc4)sc3c2F)cc1	4.50	< 4.60	–
Nc1nc(N)nc(Nc2ccc([As]3SCC(CO)S3)cc2)n1 (configuration not stated) [MELARSOPROL]	7.29	–	–

More lines, main results first:

pIC50 [1]	Structure (SMILES)	pIC50 (MCF7)	selectivity ratio [2]
4.52	COC(=O)c1cc2c(F)c(F)c(Oc3ccccc3Br)c(F)c2s1	< 4.60	–
6.22	COC(=O)c1cc2c(F)c(F)c(-n3cnc4ccccc43)c(F)c2s1	< 4.92	> 20
4.92	COC(=O)c1cc2c(F)c(F)c(Sc3ccccc3Br)c(F)c2s1	< 4.60	–
5.01	O=C(c1ccccc1)c1cc2c(F)c(F)c(Sc3ccccc3Br)c(F)c2s1	< 4.60	–
4.80	O=C(c1ccccc1)c1cc2c(F)c(F)c(Oc3ccccc3Br)c(F)c2s1	< 4.60	–
6.28	O=C(c1ccccc1)c1cc2c(F)c(F)c(-n3cnc4ccccc43)c(F)c2s1	< 4.60	50
